According to ChEMBL document CHEMBL4673384, “Studying Histone Deacetylase Inhibition and Apoptosis Induction of Psammaplin A Monomers with Modified Thiol Group” (ACS Med Chem Lett, 2021):
Activity calls are given as the source filed them. The calls are words filed in the database; no cut-off is given here.

Columns and labels:
[1] = test system: HL-60; test: Induction of apoptosis in human HL-60 cells assessed as necrotic cells at 1 uM incubated for 24 hrs by propidium iodide and annexin-V FITC staining based FACS analysis (reference value: 0.5 %); assay type: functional
[2] = test system: HL-60; test: Induction of apoptosis in human HL-60 cells assessed as late apoptotic cells at 1 uM incubated for 24 hrs by propidium iodide and annexin-V FITC staining based FACS analysis (reference value: 4.2 %); assay type: functional
[3] = test system: HL-60; test: Induction of apoptosis in human HL-60 cells assessed as viable cells at 1 uM incubated for 24 hrs by propidium iodide and annexin-V FITC staining based FACS analysis (reference value: 92.5 %); assay type: functional; conditions: read-out: Activity
[4] = Antitumor activity against mouse LL/2 cells inoculated in C57BL/6J mouse assessed as reduction of tumor weight at 100 mg/kg, ip administered for 12 days and measured at day 14 (reference value: 1.2 +/- 0.3 g); assay type: functional, Lewis lung carcinoma; conditions: time 12 day
[5] = Toxicity in mouse LL/2 cells inoculated C57BL/6J mouse assessed as effect on body weight by measuring end body weight at 100 mg/kg, ip administered for 12 days and measured for every 2 days (reference value: 17.8 +/- 0.7 g); assay type: organism-based; conditions: in vivo, 288 h, time 12 day
[6] = Toxicity in mouse LL/2 cells inoculated C57BL/6J mouse assessed as effect on body weight by measuring initial body weight at 100 mg/kg, ip administered for 12 days and measured for every 2 days (reference value: 18.6 +/- 0.8 g); assay type: organism-based; conditions: in vivo, 288 h, time 12 day
[7] = test system: HL-60; test: Induction of apoptosis in human HL-60 cells assessed as necrotic cells at 8 uM incubated for 24 hrs by propidium iodide and annexin-V FITC staining based FACS analysis (reference value: 0.5 %); assay type: functional
[8] = test system: HL-60; test: Induction of apoptosis in human HL-60 cells assessed as late apoptotic cells at 8 uM incubated for 24 hrs by propidium iodide and annexin-V FITC staining based FACS analysis (reference value: 4.2 %); assay type: functional
[9] = test system: HL-60; test: Induction of apoptosis in human HL-60 cells assessed as early apoptotic cells at 8 uM incubated for 24 hrs by propidium iodide and annexin-V FITC staining based FACS analysis (reference value: 2.9 %); assay type: functional
[10] = molecular target: Histone deacetylase 2 (Homo sapiens, UniProt Q92769); test: Inhibition of HDAC2 in human HL-60 cells assessed as increase in Ac-H3 level at 0.5 to 2 uM incubated for 24 hrs by Western blot analysis; assay type: cell-based; conditions: dose 0.5-2 µM
Chain of Histone deacetylase 2 (Q92769 whole entry): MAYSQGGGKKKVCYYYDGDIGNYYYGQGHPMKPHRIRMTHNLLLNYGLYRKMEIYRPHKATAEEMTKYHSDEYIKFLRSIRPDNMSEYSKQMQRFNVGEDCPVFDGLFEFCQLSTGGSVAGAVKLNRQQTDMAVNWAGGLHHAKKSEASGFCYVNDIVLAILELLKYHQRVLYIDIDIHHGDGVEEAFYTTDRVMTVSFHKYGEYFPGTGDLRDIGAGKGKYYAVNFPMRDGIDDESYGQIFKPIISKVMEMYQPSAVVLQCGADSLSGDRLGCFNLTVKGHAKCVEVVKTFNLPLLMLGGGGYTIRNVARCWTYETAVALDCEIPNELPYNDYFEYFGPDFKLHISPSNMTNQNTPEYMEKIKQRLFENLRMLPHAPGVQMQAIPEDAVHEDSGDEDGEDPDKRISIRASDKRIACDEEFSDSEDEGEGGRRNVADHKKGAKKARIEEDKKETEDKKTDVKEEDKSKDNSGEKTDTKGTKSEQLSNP
Procedure, shortened: (§1)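 Compound given to HL-60 cells for 24 h at the stated concentrations, then lysed. Acetyl-histone H3 and acetyl-α-tubulin levels were read by Western blot, with total H3, α-tubulin or β-actin as references.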

[11] = molecular target: Histone deacetylase 1 (Homo sapiens, UniProt Q13547); test: Inhibition of HDAC1 in human HL-60 cells assessed as increase in Ac-H3 level at 0.5 to 2 uM incubated for 24 hrs by Western blot analysis; assay type: cell-based; conditions: dose 0.5-2 µM; procedure, shortened: as §1
Chain of Histone deacetylase 1 (Q13547 whole entry): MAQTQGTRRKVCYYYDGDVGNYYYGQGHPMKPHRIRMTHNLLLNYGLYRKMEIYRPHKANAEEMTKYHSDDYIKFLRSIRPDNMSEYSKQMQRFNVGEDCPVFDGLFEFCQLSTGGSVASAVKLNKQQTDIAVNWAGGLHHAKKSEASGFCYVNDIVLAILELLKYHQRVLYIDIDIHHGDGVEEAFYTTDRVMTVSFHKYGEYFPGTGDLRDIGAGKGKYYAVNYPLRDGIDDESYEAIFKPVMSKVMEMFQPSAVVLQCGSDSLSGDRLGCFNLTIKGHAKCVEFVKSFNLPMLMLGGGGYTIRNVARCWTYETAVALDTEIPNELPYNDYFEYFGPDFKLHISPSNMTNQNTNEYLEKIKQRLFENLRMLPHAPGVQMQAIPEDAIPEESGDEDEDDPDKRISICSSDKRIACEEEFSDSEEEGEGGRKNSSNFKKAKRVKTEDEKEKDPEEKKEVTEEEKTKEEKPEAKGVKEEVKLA

[12] = test system: HL-60; test: Induction of apoptosis in human HL-60 cells assessed as cleavage of caspase-9 at 0.5 to 2 uM after 24 hrs Western blot analysis; assay type: functional, cell-based; conditions: dose 0.5-2 µM
Procedure, shortened: (§2)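 HL-60 cells were treated for 24 h at the indicated concentrations, then analysed by Western blot. Blots were probed for cleavage of PARP and caspase-3, -8 and -9. Ac-H3, Ac-α-tubulin and β-actin were also detected, with β-actin as the loading reference.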

[13] = test system: HL-60; test: Induction of apoptosis in human HL-60 cells assessed as cleavage of caspase-8 at 0.5 to 2 uM after 24 hrs Western blot analysis; assay type: functional, cell-based; conditions: dose 0.5-2 µM; procedure, shortened: as §2
[14] = test system: HL-60; test: Induction of apoptosis in human HL-60 cells assessed as cleavage of caspase-3 at 0.5 to 2 uM after 24 hrs Western blot analysis; assay type: functional, cell-based; conditions: dose 0.5-2 µM; procedure, shortened: as §2
[15] = test system: HL-60; test: Induction of apoptosis in human HL-60 cells assessed as necrotic cells at 2 uM incubated for 24 hrs by propidium iodide and annexin-V FITC staining based FACS analysis (reference value: 0.3 %); assay type: functional
[16] = test system: HL-60; test: Induction of apoptosis in human HL-60 cells assessed as late apoptotic cells at 2 uM incubated for 24 hrs by propidium iodide and annexin-V FITC staining based FACS analysis (reference value: 4.8 %); assay type: functional
[17] = test system: HL-60; test: Induction of apoptosis in human HL-60 cells assessed as early apoptotic cells at 2 uM incubated for 24 hrs by propidium iodide and annexin-V FITC staining based FACS analysis (reference value: 2.8 %); assay type: functional
[18] = test system: HL-60; test: Induction of apoptosis in human HL-60 cells assessed as necrotic cells at 1 uM incubated for 24 hrs by propidium iodide and annexin-V FITC staining based FACS analysis (reference value: 0.3 %); assay type: functional
[19] = test system: HL-60; test: Induction of apoptosis in human HL-60 cells assessed as early apoptotic cells at 1 uM incubated for 24 hrs by propidium iodide and annexin-V FITC staining based FACS analysis (reference value: 2.8 %); assay type: functional
[20] = test system: HL-60; test: Induction of apoptosis in human HL-60 cells assessed as late apoptotic cells at 0.5 uM incubated for 24 hrs by propidium iodide and annexin-V FITC staining based FACS analysis (reference value: 4.8 %); assay type: functional
[21] = test system: HL-60; test: Induction of apoptosis in human HL-60 cells assessed as early apoptotic cells at 0.5 uM incubated for 24 hrs by propidium iodide and annexin-V FITC staining based FACS analysis (reference value: 2.8 %); assay type: functional

Question: With O=C(NCCSSCCNC(=O)/C(Cc1ccc(O)c(Br)c1)=N/O)/C(Cc1ccc(O)c(Br)c1)=N/O [PSAMMAPLIN A] as the molecule, how does the Activity [1] read?
Answer: 0.8%

Question: And the Activity [2]?
Answer: 7.8%

Question: And the viability at 1 µM [3]?
Answer: 88.8%

Question: Which Activity [4] does the source give for O=C(NCCS)/C(Cc1ccc(O)c(Br)c1)=N/O here?
Answer: 0.5 g

Question: What about the Activity [5] of the same molecule?
Answer: 16.9 g

Question: And the Activity [6]?
Answer: 18.6 g

Question: And the Activity [7]?
Answer: 3.3%

Question: What about the Activity [8] of the same molecule?
Answer: 25.1%

Question: What about the Activity [9] of the same molecule?
Answer: 3.3%

Question: With O=C(CCNC(=O)/C(Cc1ccc(O)c(Br)c1)=N/O)NO as the molecule, how does the inhibition [10] read?
Answer: Active

Question: What about the inhibition [11] of the same molecule?
Answer: Active

Question: And the Activity [12]?
Answer: Active

Question: What about the Activity [13] of the same molecule?
Answer: Active

Question: And the Activity [14]?
Answer: Active

Question: What about the Activity [15] of the same molecule?
Answer: 0.8%

Question: What about the Activity [16] of the same molecule?
Answer: 21.9%

Question: What about the Activity [17] of the same molecule?
Answer: 7.3%

Question: What about the Activity [18] of the same molecule?
Answer: 0.5%

Question: What about the Activity [19] of the same molecule?
Answer: 7.1%

Question: And the Activity [20]?
Answer: 5.9%

Question: And the Activity [21]?
Answer: 1.9%
